Measured values reported in the array DNA melting data of Ke et al. (doi:10.1101/2024.01.08.574731).

Tests used:
[1] = melting temperature; fluorescence melt of hairpins on a sequencing array, two-state fit, raised by 9.35 °C to match UV melts; settings: sodium 0.088 M
Method in brief: (§1)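 Cy3 signals were normalised both to pre-quench Cy3 and to control constructs. They came from library hairpins carrying annealed Cy3 and quencher oligos on a sequenced MiSeq flow cell, imaged in 50 mM Na-HEPES pH 8.0, 25 mM NaCl, in 2.5 °C steps up to 60 °C. Bootstrapped two-state fits gave melting temperature and folding enthalpy, and four replicates were combined by inverse variance. Fitted temperatures were then raised by 9.35 °C to match UV melts.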

[2] = folding enthalpy; higher = less favourable; fluorescence melt of hairpins on a sequencing array, two-state fit; settings: sodium 0.088 M
Method in brief: as §1

Sequence	Tm [1]	folding enthalpy [2]
GTACACCGAAAGGTTTAC (((.(((....))).)))	42 °C	-30.6 kcal/mol
GTACACGAAAGTGATAC ((((((....))).)))	40.1 °C	-17.1 kcal/mol
GTACACGAAAGTGGGTAC ((((((....)))..)))	37.4 °C	-14.9 kcal/mol
GTACACGAAAGTGGTAC ((((((....))).)))	47.8 °C	-17.9 kcal/mol
GTACACGGAAACACGTAC ((((..(....)..))))	29.1 °C	-15.4 kcal/mol
GTACACGGAAACGTATAC (((.(((....))).)))	33.6 °C	-23.8 kcal/mol
GTACAGCCGAAAGGCTAC (((..(((....))))))	27.2 °C	-7.38 kcal/mol
GTACAGGGAAACCCGTAC ((((.((....)).))))	43.4 °C	-24.8 kcal/mol
GTACAGTCGAAAGACTAC (((..(((....))))))	29.7 °C	-10.2 kcal/mol
GTACATCGAAAGATTTAC (((.(((....))).)))	35 °C	-17.8 kcal/mol
GTACATGGAAACATGTGC (.(((((....))))).)	48.6 °C	-22.7 kcal/mol
GTACATGGAAACGTGTAC (((((.(....).)))))	45.8 °C	-32.1 kcal/mol
GTACCAGAAATGGTAC ((((((....))))))	53.2 °C	-33.1 kcal/mol
GTACCCCCGAAAGGGTAC (((..(((....))))))	52.3 °C	-25.7 kcal/mol
GTACCCGAAAGGGGATAC ((((((....)))..)))	41.9 °C	-11.9 kcal/mol
GTACCCGGAAACGAGTAC ((((.((....)).))))	41.1 °C	-25.8 kcal/mol
GTACCCGGAAACGGGTGC (.(((((....))))).)	60.1 °C	-20.1 kcal/mol
GTACCTGGAAACAGGCAC ((.((((....)))).))	42.5 °C	-22.1 kcal/mol
GTACGACGAAAGTCTTAC (((.(((....))).)))	40.3 °C	-26.1 kcal/mol
GTACGCGAAAGCGAATAC ((((((....)))..)))	31.9 °C	-8.59 kcal/mol
GTACGCGAAAGCGCGTAC ((((((....)))..)))	62.5 °C	-25.7 kcal/mol
GTACGCGAAAGCGCTTAC ((((((....)))..)))	29.4 °C	-9.36 kcal/mol
GTACGCGAAAGCGTATAC ((((((....)))..)))	49.2 °C	-9.55 kcal/mol

Sequence	Tm [1]	folding enthalpy [2]
GTACGCGGAAACACGCAC ((.((.(....).)).))	31.1 °C	-12.6 kcal/mol
GTACGCGGAAACACGTAC (((((.(....).)))))	47.9 °C	-34.1 kcal/mol
GTACGGACGAAAGTCTAC (((..(((....))))))	31 °C	-10.2 kcal/mol
GTACGGCCGAAAGGCTAC (((..(((....))))))	28.7 °C	-7.78 kcal/mol
GTACGGGGAAACCCATAC (((.(((....))).)))	35 °C	-21.9 kcal/mol
GTACGGGGAAACCTGTAC ((((.((....)).))))	49.7 °C	-35.9 kcal/mol
GTACGGTCGAAAGACTAC (((..(((....))))))	26.8 °C	-10.6 kcal/mol
GTACGTGGAAACACGTAC (((((((....)))))))	63.8 °C	-46.8 kcal/mol
GTACGTGGAAACATGTAC ((((.((....)).))))	47.5 °C	-34.1 kcal/mol
GTACTACGAAAGTATAC (((.(((....))))))	27.9 °C	-15.3 kcal/mol
GTACTCCCGAAAGGGTAC (((..(((....))))))	33.5 °C	-12.9 kcal/mol
GTACTCCGAAAGGATAC (((.(((....))))))	36.9 °C	-21.6 kcal/mol
GTACTCGAAAGAGACTAC ((((((....)))..)))	33.6 °C	-14.5 kcal/mol
GTACTCGAAAGAGCATAC ((((((....)))..)))	23.5 °C	-10.9 kcal/mol
GTACTCGAAAGAGCTTAC ((((((....)))..)))	27.6 °C	-11.4 kcal/mol
GTACTCGAAAGAGTATAC ((((((....)))..)))	39.3 °C	-13.3 kcal/mol
GTACTCGAAAGAGTGTAC ((((((....)))..)))	35.9 °C	-12.6 kcal/mol
GTACTCGAAAGAGTTAC ((((((....))).)))	38.9 °C	-14.8 kcal/mol
GTACTCGGAAACAAGTAC (((((.(....).)))))	32.5 °C	-23.4 kcal/mol
GTACTCGGAAACGAATAC (((.(((....))).)))	33.5 °C	-17.8 kcal/mol
GTACTGCGAAAGCATAC (((.(((....))))))	36.6 °C	-12 kcal/mol
GTACTGGGAAACTGGTAC ((((..(....)..))))	36.5 °C	-24.5 kcal/mol
GTACTGTCGAAAGACTAC (((..(((....))))))	26.4 °C	-10.3 kcal/mol

Sequence	Tm [1]	folding enthalpy [2]
GTACTTACGAAAGTATAC (((..(((....))))))	16.2 °C	-6.58 kcal/mol
GTACTTGGAAACAAGTGC (.(((((....))))).)	47.4 °C	-21.1 kcal/mol
GTACTTGGAAACGAGTAC (((((.(....).)))))	44.2 °C	-33.6 kcal/mol
GTAGACGAAAGTCCTTAC ((((((....)))..)))	30.7 °C	-12.1 kcal/mol
GTAGACGAAAGTCGTTAC ((((((....)))..)))	34.6 °C	-11 kcal/mol
GTAGACGAAAGTCTAC ((((((....))))))	62 °C	-35.9 kcal/mol
GTAGACGCGAAAGCGTAC (((..(((....))))))	36.9 °C	-8.63 kcal/mol
GTAGACGGAAACGTTTGC (.(.(((....))).).)	29.6 °C	-16.7 kcal/mol
GTAGAGCCGAAAGGCTAC (((..(((....))))))	34.6 °C	-10.5 kcal/mol
GTAGAGGGAAACCTCTAC (((((((....)))))))	55.8 °C	-54.2 kcal/mol
GTAGATGAAAATCTAC ((((((....))))))	48.6 °C	-29.2 kcal/mol
GTAGATGGAAACATCTAC (((((((....)))))))	55.5 °C	-41.3 kcal/mol
GTAGCAGGAAACCGCTAC (((((.(....).)))))	48.5 °C	-32.4 kcal/mol
GTAGCAGGAAACTGCCAC ((.((((....)))).))	36.7 °C	-14.3 kcal/mol
GTAGCCCCGAAAGGGTAC (((..(((....))))))	39.1 °C	-13.1 kcal/mol
GTAGCCCGAAAGGGGTAC (((.(((....))).)))	68.5 °C	-32 kcal/mol
GTAGCCCGAAAGGGTTAC (((.(((....))).)))	60.2 °C	-25.4 kcal/mol
GTAGCCGAAAGGCAATAC ((((((....)))..)))	31.2 °C	-9.85 kcal/mol
GTAGCCGAAAGGCCGTAC ((((((....)))..)))	26.7 °C	-7.15 kcal/mol
GTAGCCGAAAGGCGGTAC ((((((....)))..)))	41.2 °C	-9.4 kcal/mol
GTAGCGCGAAAGCGGTAC (((.(((....))).)))	68.8 °C	-25.3 kcal/mol
GTAGCGGGAAACCGCTGC (.(((((....))))).)	59.7 °C	-17.3 kcal/mol
GTAGCGGGAAACCGTTGC (.(.(((....))).).)	35.3 °C	-19.2 kcal/mol

Sequence	Tm [1]	folding enthalpy [2]
GTAGCGGGAAACTGCTAC (((((.(....).)))))	53.6 °C	-37.1 kcal/mol
GTAGCGTCGAAAGACTAC (((..(((....))))))	24.7 °C	-9.24 kcal/mol
GTAGCTCGAAAGAGATAC (((.(((....))).)))	54.9 °C	-43.5 kcal/mol
GTAGCTGAAAAGCTAC ((((((....))))))	60 °C	-37.9 kcal/mol
GTAGCTGGAAACAGTTAC (((.(((....))).)))	42.8 °C	-32.8 kcal/mol
GTAGCTGGAAACAGTTGC (.(.(((....))).).)	30.8 °C	-14.5 kcal/mol
GTAGCTGGAAACGGCTAC (((((.(....).)))))	52.5 °C	-40.8 kcal/mol
GTAGGACCGAAAGGTTAC (((..(((....))))))	28.5 °C	-12.7 kcal/mol
GTAGGACGAAAGTCGTAC (((.(((....))).)))	53.2 °C	-35.6 kcal/mol
GTAGGACGAAAGTCTTAC (((.(((....))).)))	47.7 °C	-26.2 kcal/mol
GTAGGAGGAAACTCCCAC ((.((((....)))).))	30.9 °C	-16.4 kcal/mol
GTAGGCGAAAGCCCCTAC ((((((....)))..)))	23.7 °C	-7.29 kcal/mol
GTAGGCGAAAGCCCTAC ((((((....))).)))	47.7 °C	-14.8 kcal/mol
GTAGGCGAAAGCCGTTAC ((((((....)))..)))	39.8 °C	-8.81 kcal/mol
GTAGGCGAAAGCCTTAC ((((((....))).)))	44.9 °C	-9.64 kcal/mol
GTAGGCGGAAACGCTTGC (.(.(((....))).).)	30.3 °C	-11.6 kcal/mol
GTAGGGGGAAACCCCTAC (((((((....)))))))	61.9 °C	-37.4 kcal/mol
GTAGGTCCGAAAGGATAC (((..(((....))))))	28.8 °C	-12.1 kcal/mol
GTAGGTCGAAAGACTAC (((.(((....))))))	43.3 °C	-17.6 kcal/mol
GTAGGTCGAAAGACTTAC (((.(((....))).)))	47.9 °C	-27.3 kcal/mol
GTAGTAGCGAAAGCTTAC (((..(((....))))))	30.5 °C	-11.3 kcal/mol
GTAGTAGGAAACTACCAC ((.((((....)))).))	32.2 °C	-17.2 kcal/mol
